Reference: ChEMBL document CHEMBL5678806, “NMS-P937, an orally available, specific small-molecule polo-like kinase 1 inhibitor with antitumor activity in solid and hematologic malignancies” (Mol Cancer Ther, 2012)
Calls of active or inactive are those of the source. The rule behind the calls is not given here.

Tests used:
[1] = target: Casein kinase 2 (Homo sapiens, UniProt P67870+P68400+P19784+Q8NEV1); experiment: Inhibition of CK2 (unknown origin) in presence of [gamma-33P]ATP; type: protein assay
[2] = target: RAC-alpha serine/threonine-protein kinase (Homo sapiens, UniProt P31749); experiment: Inhibition of AKT1 (unknown origin) in presence of [gamma-33P]ATP
RAC-alpha serine/threonine-protein kinase, sequence (P31749 whole entry): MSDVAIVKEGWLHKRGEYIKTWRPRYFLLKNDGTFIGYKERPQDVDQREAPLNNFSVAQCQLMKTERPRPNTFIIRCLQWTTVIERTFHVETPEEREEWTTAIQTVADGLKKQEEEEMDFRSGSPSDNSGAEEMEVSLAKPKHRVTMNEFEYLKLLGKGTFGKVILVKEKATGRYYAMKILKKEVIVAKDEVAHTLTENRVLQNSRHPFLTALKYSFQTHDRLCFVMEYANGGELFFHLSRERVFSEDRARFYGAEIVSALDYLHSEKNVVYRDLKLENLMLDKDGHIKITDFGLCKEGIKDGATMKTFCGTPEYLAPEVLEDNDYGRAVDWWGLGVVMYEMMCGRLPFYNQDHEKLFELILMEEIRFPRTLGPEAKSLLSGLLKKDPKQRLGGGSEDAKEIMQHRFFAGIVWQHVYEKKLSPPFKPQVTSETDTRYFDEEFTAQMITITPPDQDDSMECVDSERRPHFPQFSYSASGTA

[3] = target: Mitogen-activated protein kinase 1 (Homo sapiens, UniProt P28482); experiment: Inhibition of ERK2 (unknown origin) in presence of [gamma-33P]ATP
Mitogen-activated protein kinase 1, sequence (P28482 whole entry): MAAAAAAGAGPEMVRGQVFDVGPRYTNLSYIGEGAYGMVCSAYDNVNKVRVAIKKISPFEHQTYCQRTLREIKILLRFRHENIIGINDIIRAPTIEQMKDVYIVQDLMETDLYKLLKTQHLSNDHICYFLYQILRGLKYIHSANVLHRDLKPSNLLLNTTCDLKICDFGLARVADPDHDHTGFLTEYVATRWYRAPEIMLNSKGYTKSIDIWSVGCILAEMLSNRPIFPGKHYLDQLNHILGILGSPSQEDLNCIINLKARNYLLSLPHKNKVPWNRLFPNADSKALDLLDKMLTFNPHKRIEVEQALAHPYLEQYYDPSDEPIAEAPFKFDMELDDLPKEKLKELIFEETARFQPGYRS

[4] = target: Fibroblast growth factor receptor 1 (Homo sapiens, UniProt P11362); experiment: Inhibition of FGFR1 (unknown origin) in presence of [gamma-33P]ATP
[5] = target: Vascular endothelial growth factor receptor 3 (Homo sapiens, UniProt P35916); experiment: Inhibition of VEGFR3 (unknown origin) in presence of [gamma-33P]ATP
[6] = target: Calcium/calmodulin-dependent protein kinase type II subunit gamma (Homo sapiens) (UniProt Q13555); experiment: Inhibition of N-terminal 6His-tagged recombinant human CaMKIIgamma (1 to 330 residues) expressed in baculovirus infected Sf21 cells assessed as residual activity at 0.1 uM relative to control
[7] = target: Tyrosine-protein kinase Lyn (Mus musculus) (UniProt P25911); experiment: Inhibition of N-terminal his6-tagged recombinant full-length mouse Lyn expressed in baculovirus infected Sf21 cells assessed as residual activity at 0.1 uM relative to control
Tyrosine-protein kinase Lyn (Mus musculus), sequence (P25911 whole entry): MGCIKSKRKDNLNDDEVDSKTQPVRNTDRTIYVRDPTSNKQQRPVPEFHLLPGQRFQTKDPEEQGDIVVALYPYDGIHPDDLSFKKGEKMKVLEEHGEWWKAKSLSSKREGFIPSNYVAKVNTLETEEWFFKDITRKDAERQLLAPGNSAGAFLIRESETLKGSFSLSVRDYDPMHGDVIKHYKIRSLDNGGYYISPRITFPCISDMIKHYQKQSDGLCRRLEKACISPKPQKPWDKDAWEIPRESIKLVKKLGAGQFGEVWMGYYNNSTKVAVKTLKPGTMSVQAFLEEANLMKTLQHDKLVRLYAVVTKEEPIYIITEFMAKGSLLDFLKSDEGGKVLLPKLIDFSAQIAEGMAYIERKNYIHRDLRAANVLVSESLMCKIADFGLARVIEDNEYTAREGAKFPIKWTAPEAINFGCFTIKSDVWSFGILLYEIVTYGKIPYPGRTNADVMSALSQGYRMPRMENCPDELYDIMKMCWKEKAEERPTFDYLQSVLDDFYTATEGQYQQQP

[8] = target: SRSF protein kinase 3 (Homo sapiens) (UniProt Q9UPE1); experiment: Inhibition of N-terminal 6His-tagged recombinant human full-length MSSK1 expressed in baculovirus infected Sf21 cells assessed as residual activity at 0.1 uM relative to control
[9] = target: Insulin receptor-related protein (Homo sapiens) (UniProt P14616); experiment: Inhibition of N-terminal 6His-tagged recombinant human IRR (944 to 1266 residues) expressed in baculovirus infected Sf21 cells assessed as residual activity at 1 uM relative to control
Insulin receptor-related protein (Homo sapiens), sequence (P14616 27-742 limits assumed): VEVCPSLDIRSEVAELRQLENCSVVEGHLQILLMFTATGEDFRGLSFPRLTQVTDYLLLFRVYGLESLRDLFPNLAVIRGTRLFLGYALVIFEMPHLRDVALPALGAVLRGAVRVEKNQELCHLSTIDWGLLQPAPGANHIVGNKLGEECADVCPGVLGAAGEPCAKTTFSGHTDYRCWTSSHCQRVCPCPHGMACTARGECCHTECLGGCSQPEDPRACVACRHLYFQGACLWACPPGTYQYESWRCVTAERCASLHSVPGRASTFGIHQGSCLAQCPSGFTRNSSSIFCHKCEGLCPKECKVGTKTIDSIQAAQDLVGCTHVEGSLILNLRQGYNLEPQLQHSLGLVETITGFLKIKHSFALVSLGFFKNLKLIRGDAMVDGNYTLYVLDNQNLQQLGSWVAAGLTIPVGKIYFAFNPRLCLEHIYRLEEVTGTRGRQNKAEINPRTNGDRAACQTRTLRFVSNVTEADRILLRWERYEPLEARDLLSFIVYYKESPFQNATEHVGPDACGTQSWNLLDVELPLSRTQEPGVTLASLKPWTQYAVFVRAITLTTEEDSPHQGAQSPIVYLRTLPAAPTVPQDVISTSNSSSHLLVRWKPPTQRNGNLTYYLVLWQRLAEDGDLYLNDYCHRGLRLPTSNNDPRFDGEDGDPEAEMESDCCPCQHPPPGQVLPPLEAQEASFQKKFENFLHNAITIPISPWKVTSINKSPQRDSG
Insulin receptor-related protein (Homo sapiens), sequence (P14616 747-1297 limits assumed): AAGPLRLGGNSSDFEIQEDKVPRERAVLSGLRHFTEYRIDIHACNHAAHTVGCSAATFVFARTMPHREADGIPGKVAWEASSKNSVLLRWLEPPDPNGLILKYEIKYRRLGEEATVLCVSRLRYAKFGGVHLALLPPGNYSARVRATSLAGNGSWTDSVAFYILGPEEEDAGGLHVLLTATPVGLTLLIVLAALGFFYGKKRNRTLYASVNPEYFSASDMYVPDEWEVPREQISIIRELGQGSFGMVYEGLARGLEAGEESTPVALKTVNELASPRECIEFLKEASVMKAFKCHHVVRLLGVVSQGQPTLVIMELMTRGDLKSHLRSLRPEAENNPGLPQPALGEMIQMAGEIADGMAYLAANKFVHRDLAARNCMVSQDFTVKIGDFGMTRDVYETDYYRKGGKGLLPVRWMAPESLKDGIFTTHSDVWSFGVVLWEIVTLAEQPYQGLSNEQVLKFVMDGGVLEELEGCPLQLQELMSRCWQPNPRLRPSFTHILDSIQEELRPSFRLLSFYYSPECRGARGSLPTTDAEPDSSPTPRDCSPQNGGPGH

[10] = target: Ribosomal protein S6 kinase alpha-4 (Homo sapiens) (UniProt O75676); experiment: Inhibition of N-terminal His6-tagged recombinant human MSK2 (2 to end residues) expressed in baculovirus infected Sf21 cells assessed as residual activity at 1 uM relative to control
Ribosomal protein S6 kinase alpha-4 (Homo sapiens), sequence (O75676 whole entry, looked up): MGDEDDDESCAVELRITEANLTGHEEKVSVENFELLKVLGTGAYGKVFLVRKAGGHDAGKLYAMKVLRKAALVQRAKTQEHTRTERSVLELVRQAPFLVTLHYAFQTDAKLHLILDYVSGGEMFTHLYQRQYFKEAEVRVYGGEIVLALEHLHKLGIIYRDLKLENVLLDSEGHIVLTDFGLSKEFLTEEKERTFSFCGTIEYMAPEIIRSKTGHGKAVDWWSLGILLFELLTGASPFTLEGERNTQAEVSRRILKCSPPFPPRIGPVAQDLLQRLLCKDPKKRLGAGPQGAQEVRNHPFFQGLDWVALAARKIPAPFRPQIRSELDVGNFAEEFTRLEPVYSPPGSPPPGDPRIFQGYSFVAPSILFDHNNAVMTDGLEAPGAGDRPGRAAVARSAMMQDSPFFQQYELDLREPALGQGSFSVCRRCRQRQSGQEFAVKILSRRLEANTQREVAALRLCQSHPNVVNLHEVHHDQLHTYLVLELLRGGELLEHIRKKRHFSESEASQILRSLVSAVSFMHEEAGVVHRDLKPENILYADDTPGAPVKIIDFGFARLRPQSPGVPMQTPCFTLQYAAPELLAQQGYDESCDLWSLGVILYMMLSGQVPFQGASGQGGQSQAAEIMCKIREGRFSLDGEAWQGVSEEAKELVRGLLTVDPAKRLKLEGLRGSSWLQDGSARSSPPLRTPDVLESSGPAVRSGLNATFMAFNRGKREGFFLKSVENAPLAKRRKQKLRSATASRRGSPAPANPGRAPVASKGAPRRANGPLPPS

[11] = target: Macrophage-stimulating protein receptor (Homo sapiens) (UniProt Q04912); experiment: Inhibition of N-terminal GST-tagged recombinant human Ron (983 to end residues) expressed in baculovirus infected Sf21 cells assessed as residual activity at 1 uM relative to control
Macrophage-stimulating protein receptor (Homo sapiens), sequence (Q04912 25-304 limits assumed): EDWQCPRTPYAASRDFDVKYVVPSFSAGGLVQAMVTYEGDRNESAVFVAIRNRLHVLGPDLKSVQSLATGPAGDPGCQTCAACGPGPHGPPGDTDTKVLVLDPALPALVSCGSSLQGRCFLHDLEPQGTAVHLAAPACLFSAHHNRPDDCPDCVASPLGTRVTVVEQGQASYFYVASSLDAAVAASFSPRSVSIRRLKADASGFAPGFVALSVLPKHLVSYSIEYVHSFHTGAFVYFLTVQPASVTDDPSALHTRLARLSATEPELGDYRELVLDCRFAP
Macrophage-stimulating protein receptor (Homo sapiens), sequence (Q04912 310-1400 limits assumed): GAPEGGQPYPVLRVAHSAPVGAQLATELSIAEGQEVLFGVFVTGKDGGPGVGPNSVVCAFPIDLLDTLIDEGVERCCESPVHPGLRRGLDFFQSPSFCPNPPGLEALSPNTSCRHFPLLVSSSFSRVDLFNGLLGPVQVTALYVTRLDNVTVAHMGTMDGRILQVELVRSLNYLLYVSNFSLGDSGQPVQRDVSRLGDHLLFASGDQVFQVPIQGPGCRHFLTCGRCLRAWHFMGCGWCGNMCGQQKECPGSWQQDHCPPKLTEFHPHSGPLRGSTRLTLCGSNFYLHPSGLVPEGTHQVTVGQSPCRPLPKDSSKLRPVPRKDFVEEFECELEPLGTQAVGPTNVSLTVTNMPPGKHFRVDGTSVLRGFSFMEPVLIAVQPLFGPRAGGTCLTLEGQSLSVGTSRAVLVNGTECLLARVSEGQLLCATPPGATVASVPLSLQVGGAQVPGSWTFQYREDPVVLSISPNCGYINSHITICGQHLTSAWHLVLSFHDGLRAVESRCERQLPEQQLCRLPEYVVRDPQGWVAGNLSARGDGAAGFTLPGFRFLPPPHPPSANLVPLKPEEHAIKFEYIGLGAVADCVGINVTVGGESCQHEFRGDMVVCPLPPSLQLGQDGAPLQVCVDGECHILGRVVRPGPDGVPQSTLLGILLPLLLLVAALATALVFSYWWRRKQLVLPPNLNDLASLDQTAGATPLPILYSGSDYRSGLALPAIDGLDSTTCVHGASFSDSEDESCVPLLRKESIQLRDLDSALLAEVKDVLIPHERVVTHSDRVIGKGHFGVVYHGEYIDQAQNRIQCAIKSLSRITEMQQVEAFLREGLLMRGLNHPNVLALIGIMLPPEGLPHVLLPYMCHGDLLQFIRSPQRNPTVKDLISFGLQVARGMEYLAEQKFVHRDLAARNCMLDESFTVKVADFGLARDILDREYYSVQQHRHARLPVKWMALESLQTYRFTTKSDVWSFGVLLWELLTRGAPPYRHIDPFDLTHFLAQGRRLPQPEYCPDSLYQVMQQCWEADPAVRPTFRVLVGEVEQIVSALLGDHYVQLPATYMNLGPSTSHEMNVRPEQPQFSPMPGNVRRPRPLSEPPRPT

[12] = system: U-251; experiment: Antiproliferative activity against human U-251 cells assessed as inhibition of cell growth incubated for 72 hrs by cell-titer glo assay; type: functional, cell-based; conditions: U-251, 72 h
[13] = system: AU565; experiment: Antiproliferative activity against human AU565 cells assessed as inhibition of cell growth incubated for 72 hrs by cell-titer glo assay; type: functional, cell-based; conditions: AU565, 72 h
Procedure, shortened: (§1)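 Cells seeded 10,000–30,000/cm² (adherent) or 100,000/mL (suspension) in medium with 10% fetal calf serum; after 24 h treated in duplicate with serial dilutions for 72 h. Viable cells read by CellTiter-Glo luminescence; IC50 from sigmoidal fit; at least two independent experiments.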

[14] = system: EVSA-T; experiment: Antiproliferative activity against human EVSA-T cells assessed as inhibition of cell growth incubated for 72 hrs by cell-titer glo assay; type: functional, cell-based; procedure, shortened: as §1
[15] = system: BT-20; experiment: Antiproliferative activity against human BT-20 cells assessed as inhibition of cell growth incubated for 72 hrs by cell-titer glo assay; type: functional, cell-based; conditions: BT-20, 72 h; procedure, shortened: as §1
[16] = system: HCC1937; experiment: Antiproliferative activity against human HCC1937 cells assessed as inhibition of cell growth incubated for 72 hrs by cell-titer glo assay; type: functional, cell-based; conditions: HCC1937, 72 h
Procedure, shortened: (§2)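 Cells seeded at 10,000–30,000/cm² (adherent) or 100,000/mL (nonadherent) in medium with 10% fetal calf serum; after 24 h, treated in duplicate with serial dilutions for 72 h. Viable cell number read by CellTiter-Glo luminescence; IC50 from sigmoidal fit; at least two independent experiments.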

[17] = system: C-33-A; experiment: Antiproliferative activity against human C-33-A cells assessed as inhibition of cell growth incubated for 72 hrs by cell-titer glo assay; type: functional, cell-based; procedure, shortened: as §1
[18] = Antiproliferative activity against human COLO 206F cells assessed as inhibition of cell growth incubated for 72 hrs by cell-titer glo assay; type: functional, cell-based; procedure, shortened: as §1
[19] = system: HCC78; experiment: Antiproliferative activity against human HCC78 cells assessed as inhibition of cell growth incubated for 72 hrs by cell-titer glo assay; type: functional, cell-based; conditions: HCC78, 72 h; procedure, shortened: as §2
[20] = system: IGROV-1; experiment: Antiproliferative activity against human IGROV-1 cells assessed as inhibition of cell growth incubated for 72 hrs by cell-titer glo assay; type: functional, cell-based; conditions: IGROV-1, 72 h; procedure, shortened: as §2
[21] = system: A-431; experiment: Antiproliferative activity against human A-431 cells assessed as inhibition of cell growth incubated for 72 hrs by cell-titer glo assay; type: functional, cell-based; conditions: A-431, 72 h; procedure, shortened: as §1
[22] = system: A-375; experiment: Antiproliferative activity against human A-375 cells assessed as inhibition of cell growth incubated for 72 hrs by cell-titer glo assay; type: functional, cell-based; conditions: A-375, 72 h; procedure, shortened: as §1
[23] = system: KG-1; experiment: Antiproliferative activity against human KG-1 cells assessed as inhibition of cell growth incubated for 72 hrs by cell-titer glo assay; type: functional, cell-based; conditions: KG-1, 72 h; procedure, shortened: as §2
[24] = system: SKM-1; experiment: Antiproliferative activity against human SKM-1 cells assessed as inhibition of cell growth incubated for 72 hrs by cell-titer glo assay; type: functional, cell-based; conditions: SKM-1, 72 h
[25] = system: NALM-6; experiment: Antiproliferative activity against human NALM-6 cells assessed as inhibition of cell growth incubated for 72 hrs by cell-titer glo assay; type: functional, cell-based; conditions: NALM-6, 72 h
Procedure, shortened: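 Cells from ATCC or ECACC, kept in supplier-recommended medium with 1% penicillin-streptomycin at 37°C, 5% CO₂. Seeded at 10,000–30,000/cm² (adherent) or 100,000/mL (nonadherent) in medium with 10% fetal calf serum. Dosed after 24 h in duplicate with serial dilutions. Viable cells read by CellTiter-Glo 72 h later. IC50 from sigmoidal fit. At least two independent experiments.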

[26] = system: Granta-519; experiment: Antiproliferative activity against human Granta-519 cells assessed as inhibition of cell growth incubated for 72 hrs by cell-titer glo assay; type: functional, cell-based; conditions: Granta-519, 72 h; procedure, shortened: as §2
[27] = system: Toledo; experiment: Antiproliferative activity against human Toledo cells assessed as inhibition of cell growth incubated for 72 hrs by cell-titer glo assay; type: functional, cell-based
[28] = system: NHDF; experiment: Induction of DNA damage in human NHDF cells assessed as H2AX phosphorylation at 0.5 to 1 uM incubated for 8 hrs by Western blotting analysis; type: toxicity, cell-based; conditions: dose 0.5-1 µM
[29] = Cmax in nu/nu mouse at 10 mg/kg, iv by LC-MS analysis; type: ADME, organism-based; conditions: in vivo
[30] = Oral bioavailability in Sprague-Dawley rat at 10 mg/kg by LC-MS analysis; type: ADME, organism-based; conditions: in vivo
[31] = system: A2780; experiment: In vivo inhibition of PLK1 in human A2780 cells xenografted in nu/nu mouse assessed as decreased TCTP phosphorylation on Ser46 at 90 to 120 mg/kg, po administered for 6 to 12 hrs by Western blotting analysis; type: functional, organism-based; conditions: dose lower 90.0 mg/kg, dose upper […], time lower 6.0 hrs

## CN1CCN(c2ccc(OC(F)(F)F)c(Nc3ncc4c(n3)-c3c(c(C(N)=O)nn3CCO)CC4)c2)CC1 [ONVANSERTIB]
[1]
  IC50: 826 nM
[2]
  IC50: > 10000 nM
[3]
  IC50: > 10000 nM
[4]
  IC50: > 10000 nM
[5]
  IC50: > 10000 nM
[6]
  Activity: 123%
[7]
  Activity: 137%
[8]
  Activity: 87%
[9]
  Activity: 114%
[10]
  Activity: 85%
[11]
  Activity: 42%
[12]
  IC50: 190 nM
[13]
  IC50: 11 nM
[14]
  IC50: 41 nM
[15]
  IC50: 93 nM
[16]
  IC50: 595 nM
[17]
  IC50: 61 nM
[18]
  IC50: 93 nM
[19]
  IC50: 340 nM
[20]
  IC50: 54 nM
[21]
  IC50: 59 nM
[22]
  IC50: 40 nM
[23]
  IC50: 58 nM
[24]
  IC50: 60 nM
[25]
  IC50: 61 nM
[26]
  IC50: 29 nM
[27]
  IC50: 42 nM
[28]
  Activity: Toxic
[29]
  Cmax: 8.3 µM
[30]
  F: 100%
[31]
  inhibition: Active
